According to ChEMBL document CHEMBL4422612, “Small Molecule Inhibitor that Stabilizes the Autoinhibited Conformation of the Oncogenic Tyrosine Phosphatase SHP2” (J Med Chem, 2019):
Residue numbers refer to the chain shown, from its start. Activity calls are given as the source filed them.

Columns and labels:
NCI-H596 = test: Growth inhibition of human NCI-H596 cells after 48 hrs by cell proliferation-based assay; format: functional
Summary of the method: (§1)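 H661 (PTPN11 N58S/+) and H596 (WT PTPN11) lung cancer cells exposed to a concentration series for 48 h, DMSO as control. Cell number measured by One Solution proliferation assay. Triplicates from one of three repeated experiments.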

[1] = biological target: T1, Tyrosine-protein phosphatase non-receptor type 11 (Homo sapiens) (UniProt Q06124); test: Inhibition of human wild-type full length SHP2 at 20 uM using H-Glu-Phe-pTyr-Ala-Glu-Val-Gly-Arg-Ser-ProPro-Asp-Pro-Ala-Lys as substrate in presence of 0.001% Triton X
T1 sequence (whole entry): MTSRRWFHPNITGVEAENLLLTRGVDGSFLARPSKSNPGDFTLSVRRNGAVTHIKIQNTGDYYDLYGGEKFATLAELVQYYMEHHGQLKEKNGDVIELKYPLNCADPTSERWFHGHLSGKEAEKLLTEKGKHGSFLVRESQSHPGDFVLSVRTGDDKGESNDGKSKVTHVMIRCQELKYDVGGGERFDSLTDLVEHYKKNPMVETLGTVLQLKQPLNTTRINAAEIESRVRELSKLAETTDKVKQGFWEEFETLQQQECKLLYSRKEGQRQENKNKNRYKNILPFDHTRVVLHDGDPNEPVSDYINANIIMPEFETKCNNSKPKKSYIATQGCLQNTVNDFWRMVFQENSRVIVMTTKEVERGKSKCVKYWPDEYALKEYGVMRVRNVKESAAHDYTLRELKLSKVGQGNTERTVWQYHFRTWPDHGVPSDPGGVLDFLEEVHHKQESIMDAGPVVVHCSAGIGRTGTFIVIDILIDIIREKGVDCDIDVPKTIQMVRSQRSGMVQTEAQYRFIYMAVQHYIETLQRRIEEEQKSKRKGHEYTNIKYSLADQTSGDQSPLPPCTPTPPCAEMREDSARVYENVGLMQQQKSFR

[2] = biological target: T1, Tyrosine-protein phosphatase non-receptor type 11 (Homo sapiens); test: Inhibition of human wild-type full length SHP2 at 20 uM using H-Glu-Phe-pTyr-Ala-Glu-Val-Gly-Arg-Ser-ProPro-Asp-Pro-Ala-Lys as substrate in presence of 0.001% Triton X
Summary of the method: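 Full-length SHP2 or SHP1 (0.1 µg) preincubated with compound 30 min at room temperature in 25 mM Tris-HCl pH 7.4, 50 mM NaCl, 5 mM DTT, 2.5 mM EDTA. Phospho-peptide substrate added to 50 µM final; 30 min at 30 °C. Released phosphate read by Malachite Green at OD620. IC50 from six concentrations; three experiments.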

[3] = biological target: T2, Tyrosine-protein phosphatase non-receptor type 11 (Mus musculus) (UniProt P35235); test: Inhibition of SHP2 in mouse Ba/F3 cells assessed as reduction in IL3-stimulated JAK2 phosphorylation pretreated for 4 hrs followed by IL3 stimulation and measured after 5 to 60 mins by Western blot analysis; format: cell-based
T2 sequence (whole entry): T1 sequence (whole entry) with M450V, A550V, K590R
Summary of the method: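 Ba/F3 cells starved overnight in serum- and cytokine-free RPMI1640. Treated with 20 µM compound for 4 h, then IL-3 (2 ng/mL) for the indicated times. RIPA lysates (50 µg) immunoblotted for p-Erk, p-Akt, p-Jak2 and p-Stat5, then reprobed for total proteins. Representative of three experiments.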

NCI-H661 = test: Growth inhibition of PTPN11 N58S mutant harboring human NCI-H661 cells after 48 hrs by cell proliferation-based assay; format: functional; summary of the method: as §1
[4] = tested on: T3, Tyrosine-protein phosphatase non-receptor type 11 (Mus musculus), P35235 [E76K]; test: Inhibition of PTPN11 E76K mutant in mouse embryonic fibroblasts assessed as inhibition of cell growth at 6 uM after 24 to 72 hrs by cell proliferation-based assay
T3 sequence (whole entry): T1 sequence (whole entry) with E76K, M450V, A550V, K590R
Summary of the method: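 Ptpn11 E76K/+ and Ptpn11 +/+ MEFs treated with 6 µM compound; cell number read by One Solution proliferation assay. Triplicates from one of three experiments.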

[5] = tested on: T3, Tyrosine-protein phosphatase non-receptor type 11 (Mus musculus), P35235 [E76K]; test: Inhibition of Ptpn11 E76K mutant in Ptpn11 E76K mutant /Mx1-Cre containing mouse bone marrow cells assessed as reduction in GM-CSF-induced colony forming units at 1.25 to 5 uM after 7 days by inverted microscopy
Summary of the method: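 Bone marrow from Ptpn11 E76K/+/Mx1-Cre+ and +/+/Mx1-Cre+ mice, 2×10⁴ cells/mL, in 0.9% methylcellulose IMDM with 30% FBS and GM-CSF 1.0 ng/mL, plus compound or DMSO. CFU-GM and CFU-M counted at day 7, normalized to WT DMSO colonies. Mean ± SD of three experiments.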

CCOc1cc(O)c(C(=O)/C=C/c2ccc(Cl)cc2Cl)cc1CN1CCC=C(n2c(=O)[nH]c3ccccc32)C1
active: growth inhibition (GI) (NCI-H596) Dose-dependent effect | inhibition [1] | inhibition [2] | inhibition [3] Dose-dependent effect | growth inhibition (GI) (NCI-H661) | growth inhibition (GI) [4] | inhibition [5]
